Screens from PubChem BioAssay.
In the library only some 4.4% were active in any assay of this set; here they are far more common.
AHR act – activates the human aryl hydrocarbon receptor | activation, % at 5 µM | AHR-responsive luciferase reporter cells, luminescence | 2.5% of 320,000 active | AID 2796 | P35869; in the data active = activation above about 47%
m5-HT2A agonist – activates the mouse 5-HT2A serotonin receptor; CHO-K1 mHTR2A beta-arrestin complementation, luminescence; percent of 30 µM serotonin response; activation, % at 7.6 µM; 0.66% of 360,000 active; AID 624169;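 active = activation above a run cutoff, the mean activation of all tested compounds plus 3 SD, cut at about 14% in these data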
Target sequence (P35363 whole entry, looked up): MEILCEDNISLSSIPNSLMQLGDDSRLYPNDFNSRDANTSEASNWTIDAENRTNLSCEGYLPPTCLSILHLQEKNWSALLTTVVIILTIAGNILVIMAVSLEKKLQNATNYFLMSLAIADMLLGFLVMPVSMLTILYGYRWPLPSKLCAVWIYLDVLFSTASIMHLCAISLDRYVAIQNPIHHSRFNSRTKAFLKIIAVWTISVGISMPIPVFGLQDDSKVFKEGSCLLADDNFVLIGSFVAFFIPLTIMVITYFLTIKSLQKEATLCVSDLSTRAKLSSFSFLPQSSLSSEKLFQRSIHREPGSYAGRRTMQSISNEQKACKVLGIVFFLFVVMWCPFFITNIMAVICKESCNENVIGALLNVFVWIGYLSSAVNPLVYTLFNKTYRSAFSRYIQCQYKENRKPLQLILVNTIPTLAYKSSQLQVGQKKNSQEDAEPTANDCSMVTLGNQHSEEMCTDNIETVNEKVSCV
TbMetRS inhib – Trypanosoma brucei MetRS inhibition | 0.4% of 360,000 active | inhibition, % at 11.9 µM | purified T. brucei MetRS, ATP depletion, Kinase-Glo luminescence | AID 624268;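 active = inhibition above a per-plate cutoff of the control wells' mean inhibition plus 3 SD, cut at about 5.5% in these data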
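Assay system: T. brucei methionyl-tRNA synthetase, purified | Medium: HEPES buffer with MgCl2, KCl, DTT, spermine, BSA, pyrophosphatase | Compound: 11.9 µM single point | Incubation: 15 min enzyme-compound preincubation, 2 h reaction, 10 min detection, 25 °C | Measured by: Kinase-Glo luciferase luminescence reporting remaining unconsumed ATP | Measure: % inhibition normalized to control-well medians | Replication: Singlicate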
MsrA inhibitor – bovine MsrA inhibition; purified bovine MsrA, absorbance read-out; inhibition, % at 15.5 µM; AID 651718; 0.75% of 360,000 active; in the data active = inhibition above about 4.5%
AI-2 QS modul – modulates the Vibrio harveyi AI-2 quorum sensing system. Vibrio harveyi JMH597 AI-2 luminescence/OD600 ratio, 9 h; hits give low values; strain lacks LuxN and CqsS sensors; 0 = neutral-control median. activity change, % at 7.5 µM. 0.4% of 300,000 active. AID 2094; in the data active = activity change below about -75%, passing the limit was not always enough;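 note: luminescence divided by OD600 gain over 9 h not by final OD600 alone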
MsrA act – activators of bovine methionine sulfoxide reductase A. purified bovine MsrA, absorbance read-out. 0.3% of 360,000 active. activation, % at 10.6 µM; in the data active = activation above about 7.5%
MOR ag counter – counter-screen for mouse HTR2A agonists: human mu opioid receptor agonists; activation, % at 9.3 µM; 5.3% of 2,300 active; U2OS OPRM1 beta-arrestin PathHunter, luminescence; DMSO 0%, DAMGO 9.3 µM 100%; shares compounds with m5-HT2A agonist;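 active = mean activation above the mean of DMSO-only wells plus 3 SD, cut at about 0.5% in these data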
m5-HT2A ag conf – confirmation of mouse HTR2A serotonin receptor agonists; shares compounds with m5-HT2A agonist; CHO-K1 PathHunter beta-arrestin recruitment, luminescence; DMSO 0%, 30 µM serotonin 100%; activation, % at 7.6 µM; 19% of 2,300 active; AID 624381;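 active = mean activation across triplicates above the hit threshold derived in the original primary screen, cut at about 15% in these data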
Large screens that a line does not name were inactive (follow-up assays come after a bar, where shown).

CCn1nc(NC(=O)c2ccncc2)c2cc3ccc(C)cc3nc21	none
COc1ccc(-n2cc(-c3ccc(Cl)cc3)[nH]c2=S)cc1	none
Cc1cnc(NC(=O)C2(c3ccccc3)CC2)s1	m5-HT2A agonist 21 | MOR ag counter inactive | m5-HT2A ag conf inactive
CN(c1ccc(C(=O)N2CCN(Cc3ccccc3)CC2)cc1)S(=O)(=O)c1ccc(Cl)cc1	m5-HT2A agonist 15 | MOR ag counter inactive | m5-HT2A ag conf 64
COC(=O)c1cc2c(c3c4cc(C)ccc4n(C(=O)c4ccccc4)c13)C(=O)N(Cc1ccccc1)C2	none (no result: AHR act, m5-HT2A agonist, TbMetRS inhib, AI-2 QS modul, MsrA act)
COc1ccc(NC(=O)c2cc3ccccc3o2)cc1OC	none
O=C(Cc1cccc(NC(=O)C2CCCN(C(=O)C3CCC3)C2)c1)Nc1ccc(C(=O)N2CCOCC2)cc1 (centres undefined)	m5-HT2A agonist 29.2 (no result: AHR act, AI-2 QS modul) | MOR ag counter inactive | m5-HT2A ag conf inactive
Cc1ccc(S(=O)(=O)c2nc(-c3ccc(F)cc3)oc2SCC(=O)NCC2CCCO2)cc1 (centres undefined)	m5-HT2A agonist 14.9 | MOR ag counter inactive | m5-HT2A ag conf inactive
CC1CCCCN1CCCNC(=O)c1ccc2nc(N3CCCCC3)sc2c1 (centres undefined)	m5-HT2A agonist 17.4 | MOR ag counter inactive | m5-HT2A ag conf inactive
O=C(Nc1ccccc1)Nc1ccc2ccccc2n1	m5-HT2A agonist 15.8 | MOR ag counter inactive | m5-HT2A ag conf inactive
O=C(c1ccco1)N1CCN(C(=O)c2ccc(CS(=O)c3ccc(Cl)cc3)o2)CC1 (centres undefined)	m5-HT2A agonist 15 | MOR ag counter inactive | m5-HT2A ag conf inactive
CC1CC(C)CN(C(=O)CN2C(=O)NC(c3ccccc3)(c3ccccc3)C2=O)C1 (centres undefined)	none (no result: AI-2 QS modul)
Cc1ccc(-c2nn(-c3ccccc3)cc2/C=N/O)cc1	none
CC(=O)c1ccc(S(=O)(=O)N2CCN(C(=O)C(=O)c3cccc(C(F)(F)F)c3)CC2)cc1	none (no result: AHR act, m5-HT2A agonist, TbMetRS inhib, AI-2 QS modul, MsrA act)
Fc1ccc2cc(C3=CCCCC3)ncc2c1	none (no result: AHR act, m5-HT2A agonist, TbMetRS inhib, AI-2 QS modul, MsrA act)
CCCCC(=O)N(C)c1c(CC)nc2c(OCCC)cccn12	none (no result: AHR act, AI-2 QS modul)
CCOC(=O)c1c(O)c2c(n(Cc3ccco3)c1=O)CCCC2	m5-HT2A agonist 15 | MOR ag counter inactive | m5-HT2A ag conf inactive
O=C1CCNc2c(Cl)cccc21	m5-HT2A agonist 15 | MOR ag counter inactive | m5-HT2A ag conf inactive
COc1ccc(NC(=O)Cn2nnc(C(=O)NCc3cccs3)c2N)cc1	m5-HT2A agonist 15.4 | MOR ag counter inactive | m5-HT2A ag conf inactive
CCc1ccc(CN2CCN(C(=O)c3ccco3)CC2)cc1	m5-HT2A agonist 15 | MOR ag counter inactive | m5-HT2A ag conf 123
COc1ccc(-c2cnnc(N/N=C/c3ccc(O)cc3)n2)cc1	none
COc1ccccc1-c1sc2ccccc2c1-c1cnc(N2CCOCC2)nc1	none (no result: AHR act, AI-2 QS modul)
Cc1cc(S(=O)(=O)Nc2cccnc2)c(C)s1	m5-HT2A agonist 20.7 | MOR ag counter inactive | m5-HT2A ag conf inactive
OC[C@@H]1CN(Cc2ccncc2)C[C@H](n2cnc3c(N4CCCC4)ncnc32)O1	none (no result: AHR act, AI-2 QS modul)
CC(=O)c1cn(CC(=O)Nc2ccccc2)c2ccccc12	m5-HT2A agonist 20.5 | MOR ag counter inactive | m5-HT2A ag conf inactive
S=c1[nH]nc(C2CCCCC2)n1Cc1ccccc1	m5-HT2A agonist 15 | MOR ag counter inactive | m5-HT2A ag conf inactive
CCC(=O)NCc1csc(-c2cccs2)n1	m5-HT2A agonist 38.6 | MOR ag counter inactive | m5-HT2A ag conf inactive
COC(=O)C1=C(C)N(C)C(=NCc2cc(OC)c(OC)c(OC)c2)NC1c1cccc(Cl)c1 (centres undefined)	none (no result: AHR act, m5-HT2A agonist, TbMetRS inhib, AI-2 QS modul, MsrA act)
COc1cc2c(cc1OC)CN(C(=O)C1CCC(=O)N(CCCN3CCOCC3)C1)CC2 (centres undefined)	none
COc1cc(/C=N/NC(=O)c2c(C)nc3ccc(Cl)cn23)cc(OC)c1OC	none (no result: AHR act)
COc1ccc(NC(=O)c2cc([N+](=O)[O-])ccc2O)cc1	m5-HT2A agonist 14.9 | MOR ag counter inactive | m5-HT2A ag conf inactive
O=C(c1ccncc1)N1CCN(S(=O)(=O)c2ccccc2Br)CC1	none (no result: AI-2 QS modul)
CN1CCN(c2nc3c(c(=O)[nH]c(=O)n3C)n2CCCSc2ncccn2)CC1	none
COc1cccc(OC)c1C(=O)Nc1ccc(C(=O)c2ccncc2)cc1	m5-HT2A agonist 19 | MOR ag counter inactive | m5-HT2A ag conf inactive
COc1cc2c(cc1OC)C(C(=O)O)C(c1ccc3c(c1)OCO3)N(C)C2=O (centres undefined)	none (no result: AHR act, m5-HT2A agonist, TbMetRS inhib, AI-2 QS modul, MsrA act)
O=[N+]([O-])c1ccc(N2CCCCCC2)c([N+](=O)[O-])c1	none
Cc1cc(OC(=O)c2cccc(F)c2)c([N+](=O)[O-])c(=O)[nH]1	m5-HT2A agonist 15 | MOR ag counter inactive | m5-HT2A ag conf inactive
Cc1cc(N2CCN(c3nc4ccccc4s3)CC2)n2ncnc2n1	m5-HT2A agonist 22 | MOR ag counter inactive | m5-HT2A ag conf inactive
CC(C)CN(C(=O)CSc1nncn1-c1ccccc1)c1c(N)n(CC(C)C)c(=O)[nH]c1=O	m5-HT2A agonist 15.7 | MOR ag counter inactive | m5-HT2A ag conf inactive
COc1cc(CCCN2C(N)=NC[C@@H]2Cc2ccccc2)cc(OC)c1OC	m5-HT2A agonist 15.6 | MOR ag counter inactive | m5-HT2A ag conf inactive
CN1CCc2cc(O)c(O)cc2C(c2ccccc2)C1 (centres undefined)	m5-HT2A agonist 16.6 (no result: AI-2 QS modul) | MOR ag counter inactive | m5-HT2A ag conf 78.5
CC1(C)OC2CC3C4CC(F)C5=CC(=O)C=CC5(C)C4(F)C(O)CC3(C)C2(C(=O)CO)O1 (centres undefined)	none
CC(C)CN(C(=O)COc1ccccc1C(=O)NCc1ccccc1)C1CCS(=O)(=O)C1 (centres undefined)	none (no result: AHR act, AI-2 QS modul)
COc1cc([N+](=O)[O-])ccc1NC(=O)/C=C\C(=O)O	m5-HT2A agonist 22.5 | MOR ag counter inactive | m5-HT2A ag conf inactive
CCOc1ccc(S(=O)(=O)N2CCCC(C(=O)N3CCN(c4ccccc4)CC3)C2)cc1 (centres undefined)	none
CC(C)NC(=O)C1C(c2ccccc2)=Nc2ccccc2N1C(=O)c1cc(Cl)cc(Cl)c1 (centres undefined)	none (no result: AHR act, AI-2 QS modul, MsrA act)
Cn1c(/C(C#N)=C(\O)c2ccc(S(=O)(=O)N3CCCCC3)cc2)nc2ccccc21	none
Cc1ccc(-c2cc(-c3ccco3)c3c(N)c(C(=O)NN)oc3n2)cc1	m5-HT2A agonist 14.6 | MOR ag counter inactive | m5-HT2A ag conf inactive
O=C(C[n+]1cc(-c2ccccc2)n2c1CCC2)Nc1nc(-c2ccc(F)cc2)cs1	m5-HT2A agonist 20.6 | MOR ag counter inactive | m5-HT2A ag conf 51.4
COc1cc2c(cc1OC)CN(c1nc(CN3CCCC3)nc3sc(C)c(C)c13)CC2	m5-HT2A agonist 35.3 | MOR ag counter inactive | m5-HT2A ag conf 31.8
